Our source for the IC50, Ki and Activity values is ChEMBL document CHEMBL4382197, “Discovery of QCA570 as an Exceptionally Potent and Efficacious Proteolysis Targeting Chimera (PROTAC) Degrader of the Bromodomain and Extra-Terminal (BET) Proteins Capable of Inducing Complete and Durable Tumor Regression” (J Med Chem, 2018).

Active and inactive are the calls of the source. No cut-off for these calls is given here. Some results are limits rather than exact numbers.

In experiment [1] the target is Bromodomain-containing protein 4 (Homo sapiens, UniProt O60885).
Experiment [2] addresses T1, Protein cereblon/Bromodomain-containing protein 2/Cullin-4A (Homo sapiens) (UniProt P25440+Q96SW2+Q13619). As to the kind of experiment: Protac activity at cereblon/cullin 4A/BRD2 in human RS4:11 cells assessed as BRD2 degradation by Western blot analysis. It counts as cell-based. (In western blotting, separated proteins are transferred to a membrane and probed.)
The target in experiment [3] is T2, Protein cereblon/Bromodomain-containing protein 3/Cullin-4A (Homo sapiens) (UniProt Q15059+Q96SW2+Q13619). As to the kind of experiment: Protac activity at cereblon/cullin 4A/BRD3 in human RS4:11 cells in assessed as BRD3 degradation by Western blot analysis. It counts as cell-based.
The test system of a further experiment is MV4-11. As to the kind of experiment: Growth inhibition of human MV4-11 cells after 96 hrs by CCK8 assay. It counts as functional, cell-based. The settings on record: MV4-11, 96 h. In general terms: Formazan colour is commonly taken as a measure of viable cells.
For experiment [4], the system named is RS4-11. The experiment in a line: Growth inhibition of human RS4:11 cells after 96 hrs by CCK8 assay. It counts as functional, cell-based. To be noted: RS4-11, 96 h.
In experiment [5] the target is T3, Protein cereblon/Bromodomain-containing protein 4/Cullin-4A (Homo sapiens) (UniProt O60885+Q96SW2+Q13619). As to the kind of experiment: Protac activity at cereblon/cullin 4A/BRD4 in human RS4:11 cells assessed as BRD4 degradation by Western blot analysis. It counts as cell-based.
For another experiment, the system named is MOLM-13. As to the kind of experiment: Growth inhibition of human MOLM13 cells after 96 hrs by CCK8 assay. It counts as functional, cell-based. The settings on record: MOLM-13, 96 h.
Experiment [6] concerns the target Protein cereblon/Bromodomain-containing protein 4/Bromodomain-containing protein 3/Bromodomain-containing protein 2 (Homo sapiens) (UniProt P25440+O60885+Q15059+Q96SW2). The experiment in a line: Protac activity at cereblon/cullin 4A/BET in human RS4:11 cells assessed as reduction in c-myc protein levels at 0.1 nM after 3 hrs by Western blot analysis. It counts as cell-based.

Experiment [7] concerns the target T2, Protein cereblon/Bromodomain-containing protein 3/Cullin-4A (Homo sapiens). As to the kind of experiment: Protac activity at cereblon/cullin 4A/BRD3 in human RS4:11 cells in assessed as BRD3 degradation at 0.1 nM after 3 hrs by Western blot analysis. It counts as cell-based.
The target of experiment [8] is T3, Protein cereblon/Bromodomain-containing protein 4/Cullin-4A (Homo sapiens). The experiment in a line: Protac activity at cereblon/cullin 4A/BRD4 in human RS4:11 cells assessed as BRD4 degradation at 0.1 nM after 3 hrs by Western blot analysis. It counts as cell-based.
Experiment [9] has as its target T1, Protein cereblon/Bromodomain-containing protein 2/Cullin-4A (Homo sapiens). As to the kind of experiment: Protac activity at cereblon/cullin 4A/BRD2 in human RS4:11 cells assessed as BRD2 degradation at 0.1 nM after 3 hrs by Western blot analysis. It counts as cell-based.
The subject of experiment [10] is RS4-11. The experiment in a line: Induction of apoptosis in human RS4:11 cells assessed as PARP cleavage at 0.1 to 10 nM after 24 hrs by Western blot analysis. It counts as functional, cell-based. The gist of the method:
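Cells (1.5–2×10^6/well) were treated for 24 h, washed in cold PBS and lysed in RIPA with protease inhibitors. 20 µg lysate was run on 4–20% or 4–12% gels and transferred to PVDF. Blots were probed for cleaved PARP and cleaved caspase 3, with GAPDH as loading control. Detection by ECL.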

Experiment [11] addresses T2, Protein cereblon/Bromodomain-containing protein 3/Cullin-4A (Homo sapiens). As to the kind of experiment: Protac activity at cereblon/cullin 4A/BRD3 in human RS4:11 cells in assessed as BRD3 degradation at 0.1 to 1 uM after 3 to 24 hrs by Western blot analysis. It counts as cell-based.
For experiment [12], the target named is T1, Protein cereblon/Bromodomain-containing protein 2/Cullin-4A (Homo sapiens). The experiment in a line: Protac activity at cereblon/cullin 4A/BRD2 in human RS4:11 cells assessed as induction of BRD2 degradation at 0.1 to 1 uM after 3 to 24 hrs by Western blot analysis. It counts as cell-based.
Experiment [13] has as its target T3, Protein cereblon/Bromodomain-containing protein 4/Cullin-4A (Homo sapiens). As to the kind of experiment: Protac activity at cereblon/cullin 4A/BRD4 in human RS4:11 cells assessed as BRD4 degradation at 0.1 to 1 uM after 3 to 24 hrs by Western blot analysis. It counts as cell-based.
The target of experiment [14] is T2, Protein cereblon/Bromodomain-containing protein 3/Cullin-4A (Homo sapiens). As to the kind of experiment: Protac activity at cereblon/cullin 4A/BRD3 in human RS4:11 cells assessed as BRD3 degradation at 1 to 10 uM after 3 to 24 hrs by Western blot analysis. It counts as cell-based. In a few lines:
(§1)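 Cells are used within two months of thawing. […] 1.5–2×10^6 cells/well are treated for 3 h or 24 h, then lysed in RIPA with protease inhibitors. 20 µg lysate is blotted to PVDF and probed with rabbit polyclonal anti-BRD2 or anti-BRD3. GAPDH is the loading control, detected by ECL.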

For experiment [15], the system named is RS4-11. As to the kind of experiment: Induction of apoptosis in human RS4:11 cells assessed as PARP cleavage at 10 uM after 24 hrs by Western blot analysis. It counts as functional, cell-based.
Experiment [16] has as its target T2, Protein cereblon/Bromodomain-containing protein 3/Cullin-4A (Homo sapiens). The experiment in a line: Protac activity at cereblon/cullin 4A/BRD3 in human MV4-11 cells assessed as BRD3 degradation at 1 to 10 uM after 3 to 24 hrs by Western blot analysis. It counts as cell-based. In a few lines: as §1

T1 sequence (P25440 whole entry, looked up): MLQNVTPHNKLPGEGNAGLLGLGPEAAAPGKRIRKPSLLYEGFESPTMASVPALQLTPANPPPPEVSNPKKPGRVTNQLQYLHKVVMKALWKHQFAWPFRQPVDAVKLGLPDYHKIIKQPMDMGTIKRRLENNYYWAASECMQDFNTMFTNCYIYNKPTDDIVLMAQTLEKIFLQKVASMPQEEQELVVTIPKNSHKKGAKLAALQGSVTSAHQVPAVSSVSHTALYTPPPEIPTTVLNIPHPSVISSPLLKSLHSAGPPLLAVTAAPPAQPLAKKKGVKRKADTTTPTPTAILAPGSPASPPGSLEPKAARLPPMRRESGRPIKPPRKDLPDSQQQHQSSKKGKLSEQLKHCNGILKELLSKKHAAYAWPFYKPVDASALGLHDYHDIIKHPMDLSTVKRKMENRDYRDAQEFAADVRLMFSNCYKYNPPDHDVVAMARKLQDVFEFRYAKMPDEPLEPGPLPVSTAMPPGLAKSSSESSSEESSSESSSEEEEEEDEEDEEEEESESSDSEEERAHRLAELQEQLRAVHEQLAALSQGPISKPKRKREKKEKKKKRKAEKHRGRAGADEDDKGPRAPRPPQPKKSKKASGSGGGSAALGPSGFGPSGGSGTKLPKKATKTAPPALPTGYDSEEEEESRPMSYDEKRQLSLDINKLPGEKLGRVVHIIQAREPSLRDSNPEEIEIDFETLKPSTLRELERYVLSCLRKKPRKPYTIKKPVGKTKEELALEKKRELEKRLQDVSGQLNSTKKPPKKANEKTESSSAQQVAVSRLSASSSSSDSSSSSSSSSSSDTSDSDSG
T1 sequence (Q13619 whole entry, looked up): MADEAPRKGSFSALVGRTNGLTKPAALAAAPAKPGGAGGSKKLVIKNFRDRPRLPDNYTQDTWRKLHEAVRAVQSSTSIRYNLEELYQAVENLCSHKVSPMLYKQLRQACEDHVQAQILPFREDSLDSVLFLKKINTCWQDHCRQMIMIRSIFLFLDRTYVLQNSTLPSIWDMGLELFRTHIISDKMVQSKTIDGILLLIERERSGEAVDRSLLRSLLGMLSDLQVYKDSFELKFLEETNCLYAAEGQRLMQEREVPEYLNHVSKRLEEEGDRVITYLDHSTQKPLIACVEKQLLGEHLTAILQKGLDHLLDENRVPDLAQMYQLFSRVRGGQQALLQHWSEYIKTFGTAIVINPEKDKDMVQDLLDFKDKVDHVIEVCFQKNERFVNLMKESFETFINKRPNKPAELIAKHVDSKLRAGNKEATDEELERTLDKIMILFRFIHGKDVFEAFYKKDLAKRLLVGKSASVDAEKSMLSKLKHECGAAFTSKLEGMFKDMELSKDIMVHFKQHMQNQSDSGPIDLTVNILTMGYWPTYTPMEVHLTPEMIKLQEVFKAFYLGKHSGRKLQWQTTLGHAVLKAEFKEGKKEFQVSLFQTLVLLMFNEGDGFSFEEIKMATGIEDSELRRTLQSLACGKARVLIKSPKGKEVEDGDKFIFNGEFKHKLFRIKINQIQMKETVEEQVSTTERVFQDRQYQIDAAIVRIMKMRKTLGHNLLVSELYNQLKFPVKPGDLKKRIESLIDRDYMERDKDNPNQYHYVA
T1 sequence (Q96SW2 whole entry, looked up): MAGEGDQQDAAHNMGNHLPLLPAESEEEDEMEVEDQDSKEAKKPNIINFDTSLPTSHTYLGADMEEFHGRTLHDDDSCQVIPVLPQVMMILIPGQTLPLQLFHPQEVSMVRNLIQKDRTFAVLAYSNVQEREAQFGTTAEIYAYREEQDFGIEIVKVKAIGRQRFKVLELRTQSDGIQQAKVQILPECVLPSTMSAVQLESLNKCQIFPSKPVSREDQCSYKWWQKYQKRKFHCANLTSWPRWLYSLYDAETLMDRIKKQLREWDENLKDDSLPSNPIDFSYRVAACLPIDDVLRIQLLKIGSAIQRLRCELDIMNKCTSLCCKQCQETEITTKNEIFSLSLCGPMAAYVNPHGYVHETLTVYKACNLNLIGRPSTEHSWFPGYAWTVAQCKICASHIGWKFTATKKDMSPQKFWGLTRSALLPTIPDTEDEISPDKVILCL
T2 sequence (Q13619 whole entry, looked up): as the sequence (Q13619 whole entry, looked up) above
T2 sequence (Q15059 whole entry, looked up): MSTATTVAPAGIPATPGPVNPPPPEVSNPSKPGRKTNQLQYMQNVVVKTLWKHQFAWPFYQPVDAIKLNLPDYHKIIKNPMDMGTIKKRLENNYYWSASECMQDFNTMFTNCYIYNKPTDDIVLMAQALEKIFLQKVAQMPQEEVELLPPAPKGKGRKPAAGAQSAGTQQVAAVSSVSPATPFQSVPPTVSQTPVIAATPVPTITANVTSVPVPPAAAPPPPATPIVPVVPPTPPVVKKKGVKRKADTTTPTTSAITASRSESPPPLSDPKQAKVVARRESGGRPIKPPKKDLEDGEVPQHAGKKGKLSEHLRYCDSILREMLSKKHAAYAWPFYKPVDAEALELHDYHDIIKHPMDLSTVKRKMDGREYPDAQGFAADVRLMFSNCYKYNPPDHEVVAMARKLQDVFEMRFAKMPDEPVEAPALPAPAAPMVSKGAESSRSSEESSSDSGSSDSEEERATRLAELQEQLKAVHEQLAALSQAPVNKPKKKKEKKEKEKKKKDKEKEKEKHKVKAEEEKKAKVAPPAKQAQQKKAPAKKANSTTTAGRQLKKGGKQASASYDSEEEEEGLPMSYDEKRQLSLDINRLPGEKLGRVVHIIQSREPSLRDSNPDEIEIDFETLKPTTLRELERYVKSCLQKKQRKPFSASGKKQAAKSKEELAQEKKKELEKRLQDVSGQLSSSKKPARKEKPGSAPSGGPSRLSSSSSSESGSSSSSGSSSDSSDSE
T2 sequence (Q96SW2 whole entry, looked up): as the sequence (Q96SW2 whole entry, looked up) above
Chain of Protein cereblon/Bromodomain-containing protein 4/Bromodomain-containing protein 3/Bromodomain-containing protein 2 (Homo sapiens) (P25440 whole entry, looked up, other chains not shown): as the sequence (P25440 whole entry, looked up) above
Chain of Protein cereblon/Bromodomain-containing protein 4/Bromodomain-containing protein 3/Bromodomain-containing protein 2 (Homo sapiens) (Q15059 whole entry, looked up, other chains not shown): as the sequence (Q15059 whole entry, looked up) above
Chain of Protein cereblon/Bromodomain-containing protein 4/Bromodomain-containing protein 3/Bromodomain-containing protein 2 (Homo sapiens) (Q96SW2 whole entry, looked up, other chains not shown): as the sequence (Q96SW2 whole entry, looked up) above

Turning to `Cc1nnc2n1-c1sc(C#N)c(Cc3ccccc3)c1COC2`, in [1], the IC50 (as a rule, the concentration that gives 50% inhibition) came out at 720 nM and the inhibition constant (Ki) (usually a dissociation constant, usually derived from enzyme kinetics or from competition with a known ligand) stood at 250 nM.

Regarding `Cc1nnc2n1Cc1sc(C#Cc3cnn(COc4cccc5c4C(=O)N(C4CCC(=O)NC4=O)C5=O)c3)c(Cc3ccccc3)c1OC2` (centres undefined), the Activity entry in experiment [2], in experiment [3] and in experiment [5] was “Dose-dependent effect” in each case. The IC50 stood at 19.7 nM in the experiment on MV4-11, 20.8 nM with RS4-11 [4] and 311 nM in the experiment with MOLM-13.

As for `Cc1nnc2n1Cc1sc(C#Cc3cnn(CCCCNc4cccc5c4CN(C4CCC(=O)NC4=O)C5=O)c3)c(Cc3ccccc3)c1OC2` (centres undefined), the IC50 in the experiment on RS4-11 [4] worked out at 0.0012 nM; in the experiment with MOLM-13, 0.18 nM.

In the case of `Cc1nnc2n1Cc1sc(C#Cc3cnn(CCCCCNc4cccc5c4C(=O)N(C4CCC(=O)NC4=O)C5=O)c3)c(Cc3ccccc3)c1OC2` (centres undefined), the result (in experiment [6]; in experiment [7]; in experiment [8]; in experiment [9]; with RS4-11 [10]) was Active. For the same molecule, the half-maximal inhibitory concentration (IC50) was 0.092 nM in the experiment on MV4-11, 0.02 nM in the experiment on RS4-11 [4] and 0.19 nM in the experiment with MOLM-13.

On to `Cc1nnc2n1Cc1sc(C#Cc3cnn(-c4cccc5c4C(=O)N(C4CCC(=O)NC4=O)C5=O)c3)c(Cc3ccccc3)c1OC2` (centres undefined), for which the result in experiment [11], in experiment [12] and in experiment [13] was inactive. Besides, the IC50 in the experiment on MV4-11, with RS4-11 [4] and with MOLM-13 was > 1000 nM throughout.

On to `Cc1nnc2n1Cc1sc(C#Cc3cnn(CCCNc4cccc5c4CN(C4CCC(=O)NC4=O)C5=O)c3)c(Cc3ccccc3)c1OC2` (centres undefined), for which the IC50 in the experiment with MV4-11 is 0.035 nM; with RS4-11 [4] it was 0.025 nM; in the experiment on MOLM-13, 0.51 nM.

For `Cc1sc2c(c1C)COCc1nnc(C)n1-2`, in experiment [1], the IC50 came out at 4400 nM and the Ki worked out at 1500 nM.

In experiment [1], `Cc1nnc2n1-c1scc(Cc3ccccc3)c1COC2` came in with a half-inhibitory concentration (IC50) of 2300 nM and a Ki of 820 nM.

As to `Cc1nnc2n1Cc1sc(C#Cc3cnn(CCNc4cccc5c4C(=O)N(C4CCC(=O)NC4=O)C5=O)c3)c(Cc3ccccc3)c1OC2` (centres undefined), the IC50 with MV4-11 stood at 0.47 nM; in the experiment with RS4-11 [4], 0.379 nM; in the experiment on MOLM-13, 2.23 nM. In addition, the outcome with RS4-11 [10] was Active.

For `Cc1nnc2n1Cc1sc(C#Cc3cnn(CCCNc4cccc5c4C(=O)N(C4CCC(=O)NC4=O)C5=O)c3)c(Cc3ccccc3)c1OC2` (centres undefined), the result (in [7]; in experiment [8]; in [9]; in the experiment with RS4-11 [10]) was Active. Also, the results for the half-inhibitory concentration (IC50) in the experiment with MV4-11, with RS4-11 [4] and with MOLM-13 were 0.138 nM, 0.038 nM and 0.56 nM, respectively.

Regarding `Cc1nnc2n1Cc1sc(C#Cc3cnn(CCCCNc4cccc5c4C(=O)N(C4CCC(=O)NC4=O)C5=O)c3)c(Cc3ccccc3)c1OC2` (centres undefined), the outcome (in experiment [6]; in experiment [7]; in experiment [8]; in experiment [9]; in the experiment with RS4-11 [10]) was Active. Besides, the values for the IC50 in the experiment with MV4-11, in the experiment with RS4-11 [4] and in the experiment with MOLM-13 were 0.0654 nM, 0.02 nM and 0.19 nM, respectively.

As to `Cc1nnc2n1Cc1sc(C#Cc3cnn(CCCCCc4cccc5c4CN(C4CCC(=O)NC4=O)C5=O)c3)c(Cc3ccccc3)c1OC2` (centres undefined), the IC50 turned out to be 0.14 nM with MV4-11, 0.081 nM with RS4-11 [4] and 0.53 nM in the experiment with MOLM-13.

As for `Cc1nnc2n1Cc1sc(C#Cc3cnn(CCCC#Cc4cccc5c4CN(C4CCC(=O)N(C)C4=O)C5=O)c3)c(Cc3ccccc3)c1OC2` (centres undefined), the IC50 was 25.8 nM in the experiment on MV4-11, 43.7 nM with RS4-11 [4] and 183 nM in the experiment with MOLM-13.

On to `Cc1nnc2n1-c1sc(C#Cc3cnn(C)c3)c(Cc3ccccc3)c1COC2`, for which the result (in experiment [14]; in the experiment on RS4-11 [15]) was Active. The result in [16] was inactive.

For the molecule `Cc1nnc2n1Cc1sc(C#Cc3cnn(CCCC#Cc4cccc5c4C(=O)N(C4CCC(=O)NC4=O)C5=O)c3)c(Cc3ccccc3)c1OC2` (centres undefined), the IC50 in the experiment on MV4-11 is 0.72 nM; with RS4-11 [4], 0.39 nM; in the experiment on MOLM-13, 1.6 nM.

In experiment [1], `Cc1nnc2n1-c1sc(C3CCOCC3)c(Cc3ccccc3)c1COC2` showed an IC50 of 8100 nM and a Ki of 2800 nM.
